What is called IC50 is the concentration needed to halve the response being measured. Read a low IC50 as higher potency. In general, Cmax refers to the highest concentration seen after dosing.

Data set [1] concerns Plasmodium falciparum. Nature of the data set: Antiplasmodial activity after 48 hrs against Plasmodium falciparum 3D7 as Malstat LDH activity. Conditions: for IC50: 3D7, 48 h. The format is functional, organism-based. Summed up: (§1)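 Synchronized ring-stage 3D7 plated at 1% parasitemia. Drugs tested at 1 nM to 100 μM, dissolved in DMSO or water; 0.5% DMSO was the negative control. Cultures kept 48, 72, 96 or 120 h, with medium changed at day 3. Viability read by Malstat parasite lactate dehydrogenase activity. IC50 reported as mean ± SEM.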

In data set [2] the test system is Plasmodium falciparum. The experiment in a line: Antiplasmodial activity after 72 hrs against Plasmodium falciparum 3D7 as Malstat LDH activity. The format is functional, organism-based. Conditions: for IC50: 3D7, 72 h. Summed up:
as §1

Data set [3] has as its system Plasmodium falciparum. Nature of the data set: Antiplasmodial activity after 120 hrs against Plasmodium falciparum 3D7 as Malstat LDH activity. The format is functional, organism-based. Conditions: for IC50: 3D7, 120 h. Summed up: as §1
Data set [4] relates to Plasmodium falciparum. Nature of the data set: Antiplasmodial activity after 96 hrs against Plasmodium falciparum 3D7 as Malstat LDH activity. The format is functional, organism-based. Conditions: for IC50: 3D7, 96 h. Summed up:
as §1

Data set [5] relates to Plasmodium falciparum. The experiment in a line: Antiplasmodial activity against Plasmodium falciparum 3D7 as early schizont maturation arrest at IC50 after 48-120 hrs by giemsa stain. The format is functional, organism-based. Summed up:
(§2)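 Synchronized 3D7 cultures exposed to drug at the 96-h IC50 over three life cycles, with 0.5% DMSO as untreated control. Giemsa smears were taken at 48, 72, 96 and 120 h, and developmental stages were counted at each time point.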

Data set [6] deals with Plasmodium falciparum. Nature of the data set: Antiplasmodial activity against Plasmodium falciparum 3D7 assessed as multiple-nuclei schizont arrest at IC50 after 96 hrs by transmission electron microscopy. The format is functional, organism-based. Summed up:
(§3)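 Cultures exposed to drug at the 96-h IC50 and collected after 96 h of treatment. Fixed in 1% glutaraldehyde and 4% paraformaldehyde in PBS, then processed for transmission electron microscopy to assess schizont stage and morphology. Untreated parasites served as comparison.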

The subject of data set [7] is Plasmodium falciparum. Nature of the data set: Relative activity against Plasmodium falciparum 3D7 as IC50 ratio after 48 and 96 hrs. The format is functional.
Data set [8] deals with Plasmodium falciparum. Nature of the data set: Antiplasmodial activity against Plasmodium falciparum 3D7 as late trophozoite to early schizont arrest at IC50 after 48-120 hrs by giemsa stain. The format is functional, organism-based. Summed up: as §2
Data set [9] relates to Plasmodium falciparum. The experiment in a line: Antiplasmodial activity against Plasmodium falciparum 3D7 as 2xnuclei schizont arrest at IC50 after 96 hrs by transmission electron microscopy. The format is functional, organism-based. Summed up: as §3
The test system of data set [10] is Plasmodium falciparum. Nature of the data set: Antiplasmodial activity as ED50 against parasite growth after 48 hrs for Plasmodium falciparum 3D7. The format is functional, organism-based. Conditions: 3D7, 48 h. Summed up:
as §1

Data set [11] concerns Plasmodium falciparum. The experiment in a line: Antiplasmodial activity against Plasmodium falciparum 3D7 as delayed maturation in first replication and early second cycle arrest at IC50. The format is functional, organism-based. Summed up: as §2
A short description of data set [12]: Cmax in human at 12 mg/kg administered as single oral dose. The format is ADME, organism-based. Details: dose 12 mg/kg, route oral. Conditions: in vivo.
Data set [13] has as its system Plasmodium falciparum. The experiment in a line: Antiplasmodial activity against Plasmodium falciparum 3D7 as delayed first replication cycle at IC50 after 48-120 hrs by giemsa stain. The format is functional. Summed up: as §2
In data set [14] the test system is Plasmodium falciparum. Nature of the data set: Antiplasmodial activity as ED50 against parasite growth after 96 hrs for Plasmodium falciparum 3D7. The format is functional, organism-based. Conditions: 3D7, 96 h. Summed up:
as §1

Converted amounts (≈) assume the structure as drawn. The source made the active and inactive calls. The rule behind the calls is not given here.

Regarding `CC(=O)NC[C@H]1CN(c2ccc(N3CCOCC3)c(F)c2)C(=O)O1`, the outcome in the data set with Plasmodium falciparum [1], in the data set on Plasmodium falciparum [2], in the data set on Plasmodium falciparum [3] and with Plasmodium falciparum [4] was inactive.

Regarding `CC[C@H]1OC(=O)[C@H](C)[C@@H](O[C@H]2C[C@@](C)(OC)[C@@H](O)[C@H](C)O2)[C@H](C)[C@@H](O[C@@H]2O[C@H](C)C[C@H](N(C)C)[C@H]2O)[C@](C)(O)C[C@@H](C)CN(C)[C@H](C)[C@@H](O)[C@]1(C)O` [AZITHROMYCIN], the outcome in the data set with Plasmodium falciparum [5] and in the data set on Plasmodium falciparum [6] was Active. Besides, the IC50 in the data set with Plasmodium falciparum [1] stood at 9040 nM; in the data set with Plasmodium falciparum [2], 4570 nM; with Plasmodium falciparum [3] it was 410 nM; in the data set on Plasmodium falciparum [4], 940 nM. Moreover, the “Ratio IC50” value in the data set on Plasmodium falciparum [7] is on record as 10.

As to `C[C@H]1c2cccc(O)c2C(=O)C2=C(O)[C@]3(O)C(=O)C(C(N)=O)=C(O)[C@@H](N(C)C)[C@@H]3[C@@H](O)[C@@H]21.O` [DOXYCYCLINE], the result in the data set with Plasmodium falciparum [5] and with Plasmodium falciparum [6] was Active. Moreover, the IC50 was 5420 nM in the data set with Plasmodium falciparum [1], 1490 nM in the data set on Plasmodium falciparum [2], 120 nM in the data set on Plasmodium falciparum [3] and 720 nM in the data set with Plasmodium falciparum [4]. Also, the “Ratio IC50” value in the data set on Plasmodium falciparum [7] was 10.

Regarding `CC[C@H]1OC(=O)[C@H](C)C(=O)[C@H](C)[C@@H](O[C@@H]2O[C@H](C)C[C@H](N(C)C)[C@H]2O)[C@](C)(OC)C[C@@H](C)C(=O)[C@H](C)[C@H]2N(CCCCn3cnc(-c4cccnc4)c3)C(=O)O[C@]12C` [TELITHROMYCIN], the result in the data set with Plasmodium falciparum [8], in the data set on Plasmodium falciparum [9] and in the data set with Plasmodium falciparum [11] was Active. Besides, the IC50 in the data set on Plasmodium falciparum [1] came out at 8080 nM; in the data set on Plasmodium falciparum [10], 6.56 µg/mL (≈ 8.08 µM); in the data set on Plasmodium falciparum [2] it was 1040 nM; in the data set on Plasmodium falciparum [3], 440 nM; with Plasmodium falciparum [14], 0.23 µg/mL (≈ 0.283 µM); with Plasmodium falciparum [4], 280 nM. The molecule also displayed a Cmax in data set [12] of 1900 ng/mL. In the data set on Plasmodium falciparum [13], this molecule showed an Activity of 5 h.

The values above are taken from ChEMBL document CHEMBL1152993, “Telithromycin and quinupristin-dalfopristin induce delayed death in Plasmodium falciparum” (Antimicrob Agents Chemother, 2008).
